Data on two compounds can be found in ChEMBL document CHEMBL3227917, “Structure-activity relationships of dimeric Catharanthus alkaloids. 2. Experimental antitumor activities of N-substituted deacetylvinblastine amide (vindesine) sulfates” (J Med Chem, 1979).

Structures are written as SMILES.

The test system of data set [1] is CHO. The data set is described as follows: Mitotic arrest in CHO cells assessed as increase in cell accumulation at 0.2 ug/ml. The data set is classed as functional, Cricetulus griseus. Summed up: (§1)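 Chinese hamster ovary cells in tissue culture, scored for mitotic arrest as increase in cells in mitotic arrest over control: +++, 40–50%; ++, 15–40%; +, 10–15%; ±, 7–10%; –, 3–7%. Cytotoxicity noted separately.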

The subject of data set [2] is CHO. The data set is described as follows: Mitotic arrest in CHO cells assessed as increase in cell accumulation at 2 ug/ml. Format: functional, Cricetulus griseus. Summed up:
as §1

Data set [3] deals with P388/VCR. Description: Antitumor activity against mouse P388/VCR cells allografted in B6D2F1 mouse assessed as increase in host lifespan at 0.90 mg/kg, ip administered on days 1, 5 and 9. The data set is classed as functional. The note with it: dose 0.9 mg/kg; route intraperitoneal. Summed up:
(§2)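 P388/VCR leukemia in groups of 10 B6D2F1 mice, run at Lilly using the cell strain received from NCI. Sulfate salts given ip on days 1, 5 and 9. Read-out is percent increase in lifespan.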

The subject of data set [4] is P388/S. Description: Antitumor activity against mouse P388/S cells allografted in CD2F1 mouse assessed as increase in host lifespan at 0.36 mg/kg, ip administered on days 1, 5 and 9. The data set is classed as functional. The note with it: route intraperitoneal. In a few lines:
(§3)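 Groups of eight male CD2F1 mice bearing P388 leukemia, run at NCI. Sulfate salts given ip on days 1, 5 and 9. Read-out is percent increase in lifespan.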

Data set [5] relates to P388/VCR. Description: Antitumor activity against mouse P388/VCR cells allografted in CD2F1 mouse assessed as increase in host lifespan at 0.36 mg/kg, ip administered on days 1, 5 and 9. The data set is classed as functional. As to conditions: route intraperitoneal. In a few lines: as §3
Data set [6] can be described thus: Toxicity in iv dosed mouse assessed as lethality. The data set is classed as organism-based. As to conditions: in vivo.
A short description of data set [7]: Antitumor activity against mouse P388/VCR/I/63 cells allografted in Dublin-CDF1 mouse assessed as increase in host lifespan at 1.5 mg/kg, ip administered on days 1, 5 and 9. The note with it: route intraperitoneal. The data set is classed as functional.
Data set [8] has as its system CHO. The data set is described as follows: Mitotic arrest in CHO cells assessed as increase in cell accumulation at 0.02 ug/ml. The data set is classed as functional, Cricetulus griseus. In a few lines: as §1
The nature of data set [9]: Antitumor activity against mouse P1534 cells allografted in DBA2 mouse assessed as tumor growth inhibition at 0.25 mg/kg, ip administered daily for 8 to 10 days. The note with it: route intraperitoneal, read-out: TGI. The data set is classed as functional. Summed up:
(§4)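 P1534(J) leukemia implanted sc in DBA2 mice; sulfate salts dosed ip daily for 8–10 days. Growth inhibition scored –, 0–25%; +, 26–50%; ++, 51–75%; +++, 76–100%; T, lethal to ≥5 of 10 animals per group. Average of one or more tests.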

In data set [10] the test system is P388/VCR. Description: Antitumor activity against mouse P388/VCR cells allografted in B6D2F1 mouse assessed as increase in host lifespan at 0.60 mg/kg, ip administered on days 1, 5 and 9. Format: functional. The note with it: dose 0.6 mg/kg; route intraperitoneal. Summed up: as §2
Data set [11] has as its system P388/S. The data set is described as follows: Antitumor activity against mouse P388/S cells allografted in CD2F1 mouse assessed as increase in host lifespan at 1.67 mg/kg, ip administered on days 1, 5 and 9. The data set is classed as functional. As to conditions: route intraperitoneal. In a few lines:
as §3

The nature of data set [12]: Antitumor activity against mouse P1534 cells allografted in DBA2 mouse assessed as tumor growth inhibition at 0.10 mg/kg, ip administered daily for 8 to 10 days. The data set is classed as functional. As to conditions: route intraperitoneal, read-out: TGI. In a few lines: as §4
For data set [13], the system named is P388/VCR. The data set is described as follows: Antitumor activity against mouse P388/VCR cells allografted in CD2F1 mouse assessed as increase in host lifespan at 0.60 mg/kg, ip administered on days 1, 5 and 9. The data set is classed as functional. As to conditions: dose 0.6 mg/kg; route intraperitoneal. In a few lines:
as §3

Data set [14] has as its system P388/VCR. The data set is described as follows: Antitumor activity against mouse P388/VCR cells allografted in B6D2F1 mouse assessed as increase in host lifespan at 1.20 mg/kg, ip administered on days 1, 5 and 9. The data set is classed as functional. The note with it: dose 1.2 mg/kg; route intraperitoneal. In a few lines: as §2
Data set [15] concerns P388/S. The data set is described as follows: Antitumor activity against mouse P388/S cells allografted in CD2F1 mouse assessed as increase in host lifespan at 0.60 mg/kg, ip administered on days 1, 5 and 9. Format: functional. The note with it: dose 0.6 mg/kg; route intraperitoneal. Summed up: as §3
The nature of data set [16]: Antitumor activity against mouse P1534 cells allografted in DBA2 mouse assessed as tumor growth inhibition at 0.20 mg/kg, ip administered daily for 8 to 10 days. As to conditions: route intraperitoneal, read-out: TGI. Format: functional. In a few lines:
as §4

Data set [17] relates to CHO. The data set is described as follows: Cytotoxicity against CHO cells at 0.02 ug/ml. Format: cell-based, Cricetulus griseus. The note with it: chinese hamster. Summed up:
as §1

The test system of the next data set is Mus musculus. The data set is described as follows: Toxicity in CD2F1 mouse allografted with mouse P388/VCR cells at 1.67 mg/kg, ip administered on days 1, 5 and 9. Also on record: dose 1.67 mg/kg, route intraperitoneal. The note with it: in vivo. The data set is classed as organism-based.
The subject of data set [18] is P388/VCR. The data set is described as follows: Antitumor activity against mouse P388/VCR cells allografted in CD2F1 mouse assessed as increase in host lifespan at 1.00 mg/kg, ip administered on days 1, 5 and 9. The data set is classed as functional. The note with it: route intraperitoneal. In a few lines:
as §3

Data set [19] in a line: Antitumor activity against mouse P388/VCR/I/63 cells allografted in Dublin-CDF1 mouse assessed as day of host death at 1.5 mg/kg, ip administered on days 1, 5 and 9 (reference value: 10 days). Format: functional. The note with it: route intraperitoneal.
The test system of data set [20] is P388/S. The data set is described as follows: Antitumor activity against mouse P388/S cells allografted in CD2F1 mouse assessed as increase in host lifespan at 1.00 mg/kg, ip administered on days 1, 5 and 9. The data set is classed as functional. As to conditions: route intraperitoneal. Summed up: as §3
For data set [21], the system named is CHO. Description: Mitotic arrest in CHO cells assessed as increase in cell accumulation at 0.002 ug/ml. Format: functional, Cricetulus griseus. Summed up:
as §1

With `CC[C@]1(O)C[C@@H]2C[C@](C(=O)OC)(c3cc4c(cc3OC)N(C)[C@H]3[C@@](O)(C(N)=O)[C@H](O)[C@]5(CC)C=CCN6CC[C@]43[C@@H]65)c3[nH]c4ccccc4c3CC[N+]([O-])(C2)C1`, the Activity stood at 7% in the data set on CHO [1] and 15% in the data set on CHO [2].
One may read the LD50 as the dose expected to kill half of the subjects tested. As for `CC[C@]1(O)C[C@H]2CN(CCc3c([nH]c4ccccc34)[C@@](C(=O)OC)(c3cc4c(cc3OC)N(C=O)[C@H]3[C@@](O)(C(=O)OC)[C@H](OC(C)=O)[C@]5(CC)C=CCN6CC[C@]43[C@@H]65)C2)C1.O=S(=O)(O)O` [VINCRISTINE SULFATE], the Activity with P388/VCR [3] was 0%; with P388/S [4], 83%; in the data set on P388/VCR [5] it was 0%; in data set [7], 50%; with CHO [8] it was 40%; in the data set on P388/VCR [10], 5%. In addition, the Activity was 96% with P388/S [11]; 0% in the data set on P388/VCR [13]; 0% in the data set on P388/VCR [14]; 83% with P388/S [15]; “Toxic” in the data set on CHO [17]; “Toxic” with Mus musculus. Further, the Activity was 0% in the data set on P388/VCR [18], 15 days in data set [19], 138% in the data set with P388/S [20] and 10% in the data set on CHO [21]. For the same compound, the LD50 in [6] worked out at 2.1 mg/kg. For the same compound, in data set [9], the inhibition in vivo at 0.25 mg/kg was 76%. For the same compound, the inhibition in vivo at 0.1 mg/kg in data set [12] worked out at 51%. Further, in data set [16], the inhibition in vivo at 0.2 mg/kg came to 76%.
